Columns and labels:
Assay type in all cases: cell-based, murine
[1] = tested on: CD4+ T-cell blasts (S-phase entry); assay: S-phase entry by EdU labeling, delayed inhibitor addition; conditions: GDC-0941 1.5 µM added 12 hours after IL-2 stimulation
[2] = tested on: pSTAT5 in CD4+ T-cell blasts; assay: pSTAT5 time course after IL-2 stimulation; conditions: tofacitinib 50 nM
How it was run: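 Rested mouse CD4+ T-cell blasts received 15 nM test compound or a reference JAK inhibitor (50 nM), 2 h before or 90 min after rhIL-2 (50 u/mL). pSTAT5 and pS6 (Ser240/244) were read by phosphoflow at the indicated times from 15 min onward: 2% PFA fixation, 90% methanol permeabilisation, barcoding. MFI was normalised to the 15-min DMSO maximum and given as mean ± SEM of 4–10 independent experiments.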

CD4+ T-cell blasts = assay: IL-2-driven T-cell proliferation; conditions: Mus musculus, read-out: EC90 for blocking T-cell proliferation

Row | SMILES | S-phase entry [1] | reduction of pSTAT5 levels during the second wave [2] [%] | EC90 (CD4+ T-cell blasts) [nM]
1 | CS(=O)(=O)N1CCN(Cc2cc3nc(-c4cccc5[nH]ncc45)nc(N4CCOCC4)c3s2)CC1 [GDC0941] | prevented the majority of cells from entering S-phase |  | 
2 | C[C@@H]1CCN(C(=O)CC#N)C[C@@H]1N(C)c1ncnc2[nH]ccc12 [tofacitinib] |  | > 50 | 50

Reference: publication PMC4837022 (Nature chemical biology, 2016)
